Reference: the EternaBench riboswitch data

System: MS2 coat protein
Experiment: apparent Kd, MS2 coat protein; higher = weaker binding; RNA-MaP array; FMN 200 µM where present
How it was run: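 In 100 mM Tris-HCl pH 7.5, 80 mM KCl, 4 mM MgCl2, BSA, DTT, yeast tRNA and Tween-20, SNAP-549-labelled MS2 coat protein was titrated from 0.7 or 1.5 nM, doubling to 3 µM, over designs transcribed by stalled E. coli RNA polymerase on Illumina sequencing-chip clusters. This was done first without ligand, then with ligand held constant. After green signal was normalised to red-channel RNA signal and control-cluster median Fmax, the apparent Kd was taken as the median of filtered per-cluster binding-curve fits.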

[1] = designed as: OFF switch for flavin mononucleotide, no ligand
[2] = ligand present: flavin mononucleotide, designed as: OFF switch for flavin mononucleotide
[3] = designed as: ON switch for flavin mononucleotide, no ligand
[4] = ligand present: flavin mononucleotide, designed as: ON switch for flavin mononucleotide

Sequence | apparent Kd [1] | apparent Kd [2] | apparent Kd [3] | apparent Kd [4]
UGUCCAUAGCAGAAGGACAUGAGGAUCACCCAUGUAAUCAUACAAAUAUAUGUAGGAUAUGCUAUGGACUAAGAGCGAAAGCUC | 6.14 nM | 6.74 nM |  | 
UGAUCUAUGUAGAAGGCCCAUAUCUAUAUUUAGGGAGGAUAUACAUGAGGAUCACCCAUGUAUAGAGCGGGUGGACCCGUCACU | 74.1 nM | 185 nM |  | 
CCUUGACAUGAGGAUCACCCAUGUUAGGAUAUAACAUUAGACACUACAGUAUGUAGUGUUAGAAGGGAUAUGGG | 22.8 nM | 28.5 nM |  | 
GUGAGGUCAGGAUAUGCAUGGCGGGACUUGCGUCGUGGCGUGCAGAAGGGACAUGAGGAUCACCCAUGUGGAGG | 225 nM | 302 nM |  | 
AAGCGAGGGACAGGAUAUGCGGCAAAACUCGCCGCAGAAGGGUCGACAUGAGGAUCACCCAUGUCCUUACGCUCCAAGUAGAGG |  |  | 213 nM | 359 nM
GGCUCUGCUCGAGGAUAUAGCUGCAUGUAGUGUCCUGAGGCACAUGAGGAUCACCCAUGUGUAGGCUAGAAGGCGACAGAGGCG | 188 nM | 276 nM |  | 
GGCGCAUUUGUGGCGUAUAGGUCGAAGGAUAUCACGUGCCGCCUAGUACAUGAGGAUCACCCAUGUGAGAAGGUCGAACUUAAC | 19.3 nM | 83.5 nM |  | 
UUUACAUACAUGAGGAUCACCCAUGUGUUCACCCAUGUAAAUCAGGAUAUAUAUAUAUAGAAUGUAUAGAAGGGAUAAUUUUUU | 97.5 nM | 99.7 nM |  | 
GUGUACGGAGGAUAUAUGUGGGCAGCAUACGCUGCAGCUUCACAUGAGGAUCACCCAUGUAGAAGGCUGUACAC | 28.7 nM | 169 nM |  | 
GGUACUCAAAGAGUACCUAUACGAACAUGAGGAUCACCCAUGUAGGAUAUGCUACUCAAAGAGUAGCAGAAGGACAUGUGCCUA | 18.6 nM | 108 nM |  | 
CAAUCUGCAGGAUAUACAUGAGGAUCACCCAUGUAAGGACAAUAAAUAAGAAGAAGAAGUAGAAGGGCAGACAA | 30.1 nM | 31.8 nM |  | 
CAUUGGUAAGGAUAUGCACCGAUCUCCGAAAGGAGAUCGGUGCAGAAGGUACAUGAGGAUCACCCAUGUUGAUG | 27.1 nM | 63.9 nM |  | 
AAGCACGAAGAUUAUUAUGAAUAAACAUGAGGAUCACCCAUGUAGGAUAUCGACUCGAAUAGAGUCGAGAAGGACAUAACGUGC | 6.85 nM | 20.7 nM |  | 
AAGAGCGAUUCUCCCUUCCUACAUGAGGAUCACCCAUGUACGAGAAGGCGCCGCGUAUACAACGGUGAGGAUAUCGUGCGUUAC | 4.45 nM | 4.98 nM |  | 
GAGUGGUUGGGAGGAUAUGCAUUGUUAUUAAAUGCAGAAGGUUUUAACAUGAGGAUCACCCAUGUAGGACUAUUCCUGUGUUUC |  |  | 17.4 nM | 14.6 nM
UAUAUAUAGUAAGGAUAUGUAUUUAUUUUAUUAACAGAAGGUACUGACAUGAGGAUCACCCAUGUUUUAGUGUGGGCAUGUAGA | 103 nM | 146 nM |  | 
UGUAAUAUUAUAGGAUAUGGUUACGAUACGUAACCAGAAGGGUGAUUAUACUAUAAUCUAUACAUGAGGAUCACCCAUGUUUAU |  |  | 205 nM | 110 nM
AUCAGCUCGUCAGGAUAUACGUCACUGCGUCAGCAGUGUGGUAAGAUCACAUGAGGAUCACCCAUGUAGAAGGGACGAGCUGCU | 14 nM | 264 nM |  | 
GGUGCGUAUGUGAGGAUAUGCUGGUCCUUGGAUCGGCAGAAGGCACAUGAGGAUCACCCAUGUGGUGUCGUACG | 59.6 nM | 228 nM |  | 
ACGACGAAAGUCGAACGAUGUAGCAGAAGGACAUGAGGAUCACCCAUGUCAGCUGUAACAGCCAUGUAGGAUAUGCUACAUCGC | 4.38 nM | 5.45 nM |  | 
ACAAGAUCAGGAUAUACAUGAGGAUCACCCAUGUAUAUCAAAAAAGGGCCUUCUACAUGUAGAAGGGAUCUUGU | 13.1 nM | 12.1 nM |  | 
CUGAGUAGUCAGGAUAUGUGGUACAAAAGUACUGCAGAAGGGAUUACAUGAGGAUCACCCAUGUUUACUUCAUG | 47.4 nM | 242 nM |  | 
CGCUCAAUUACUUAGGAUAGAAUCAGAAGGCGUAACAUGAGGAUCACCCAUGUAUAGACGUGUAACGAGGAUAUGAAUUGAGCG | 5.36 nM | 5.34 nM |  | 
GACAGGGAUUCAGGAUAUAUUAGCCGAGGCCGAGUAGAAGGGAAAUCCUGACAUGAGGAUCACCCAUGUCGACCCGCCUUCCUU |  |  | 50.7 nM | 51.9 nM
AUAGAAAGAUUAAUAUGAUUACAUGAGGAUCACCCAUGUAUAUAGGAUAUCGACGUCAAUGACGUCGAGAAGGAUAUACAUAAU | 27.6 nM | 90.4 nM |  | 
AAAACAUACCGAGGAUAUUCAUUUAAUAAAUAAACAUGAGGAUCACCCAUGUGGCAAAAGCCUAGGGAGAAGGCGGAAUGCUAA |  |  | 33.4 nM | 26.5 nM
GUCUUCCUAGGAUAUACAUGAGGAUCACCCAUGUACAGUUUCGUCUUGGGAUACUCGCGUAGAAGGAGGUGGAU | 31.9 nM | 23.4 nM |  | 
UCGGGUUAUACAGGAUAUGUUUAGGUUUAUUCAUGCAGUUAUUAAUUUAUGACAGAAGGGUAUACAUGAGGAUCACCCAUGUCA | 542 nM | 387 nM |  | 

Sequence | apparent Kd [1] | apparent Kd [2] | apparent Kd [3] | apparent Kd [4]
GACGGGCAGCUCGUGAUCCCAUCGCCAGAAGGGCCACAUGAGGAUCACCCAUGUCGUAAAACAAGGCAGGAUAUGGCAGGGAAC |  |  | 9.93 nM | 5.21 nM
GUAUCGUAUGUGAGGAUAUAUUUGUCCUUGGAUUUGUAGAAGGCACAUGAGGAUCACCCAUGUCCUAGUGGUCC | 35.1 nM | 34.9 nM |  | 
GGGUGGCGUAGAGGAUAUAUGGUACAUGAGGAUCACCCAUGUACAUAUGAUGUUCAUGUUUAUGUAUAGAAGGCUACGUCGCUA |  |  | 10.1 nM | 9.76 nM
GUGGUUGUCGUAGGAUAUGUAGGAUAUUCCUACAUGAGGAUCACCCAUGUUCGCAUGGAAGAAGGACAGAAGGACGAUGACCAU |  |  | 1020 nM | 10.7 nM
AGCUACGUUUCGUAGCAGUGUCAUCGAGAAGGCUCAUAAACAUGAGGAUCACCCAUGUAAACAUGGGAGGAUAUCGAUGAUACA |  |  | 39.6 nM | 6.5 nM
GCCAGUUGAGGAUAUGCAGGUGGGUGCCCUGAUCCUCUGUUACAUGAGGAUCACCCAUGUAGAAGGCAAUGUCA | 92.4 nM | 123 nM |  | 
AUCCUUAACAAGGAUAUCGGGCGGGAAAUUGUUUGAGAAGGUGUGACAUGAGGAUCACCCAUGUGGCGCGUGGG | 317 nM | 257 nM |  | 
UUGAUUCAUUCCUCCAUAAACAUGAGGAUCACCCAUGUAAGUGAGGAUAUAGUUGGAGUAGUAUACUAGAAGGCACUUAGAUAU | 12.3 nM | 9.75 nM |  | 
AGCUGGUGACAGCAUCGAGCAAAACAUGAGGAUCACCCAUGUAGAAGGCUGUACGGUUACCGUACAGAGGAUAUACAAAGCUCG | 6.35 nM | 8.14 nM |  | 
CAGGUAGACUGAGGAUAUACAUGACUUAGUCUAUCUAGGUCUAAAAUCACAUGAGGAUCACCCAUGUAGAAGGCAGUCUGCCUG | 17.6 nM | 24.2 nM |  | 
GUGUACAGAGGAUAUAUAUGAGCAUGGAAACAUGCAACUUCACAUGAGGAUCACCCAUGUAGAAGGCUGUACAC | 14.2 nM | 14.3 nM |  | 
AUAAUGUGAGGAUAUAUGUAUCACGGUGAUACACCGUGAUGAUAGAAGGUACAUGAGGAUCACCCAUGUAGGGC | 36.6 nM | 72.7 nM |  | 
CGAUAAUAUAGAGGAUAUGUUUAACAUGAGGAUCACCCAUGUGACAUGGGAUUAAUAUAUAACUUACAGAAGGCUAUACAAUCG | 34.1 nM | 46.9 nM |  | 
UCGAGUCAUGAGAAGGACUGAUGUUACAUGAGGAUCACCCAUGUCAUGGGUAGGAUAUCAUUGACACGGCCGUACCUCUCUUAC |  |  | 355 nM | 78.2 nM
GGAUAGGACCGAGGAUAUACGUGCUAGAGAUACUAGCAAAAUUUCCUCACAUGAGGAUCACCCAUGUAGAAGGCUGUCCUAUCG | 5.78 nM | 12.5 nM |  | 
GUGGUACAUGAGGAUCACCCAUGUUAGGAUAUCGCGUGAGGUUUUACUUCCGCGCGCGCGAGAAGGGACGUCUU | 26.8 nM | 22.8 nM |  | 
CUGCCUUAUGAGAAGGCGAUCAUGAAACAUGAUCGAGGAUAUCAUGUAAACAUGAGGAUCACCCAUGUAUGGGUAUUAUGGUAG |  |  | 529 nM | 74.5 nM
GCUACUUAUUUUAAGUAUGAUUUACUAGAAGGUAGAUACAUGAGGAUCACCCAUGUUUAGAGUUCUAAGGAUAUAGUUUGUAGC |  |  | 7.81 nM | 7.57 nM
AAAUAAAGGACUAAGGAUAUAUCACAUGAAACAUGAGGAUCACCCAUGUAAUAAUACAAAGGGUGAUAGAAGGUAGUCCACAAACA |  |  | 55.7 nM | 20.5 nM
AAGUCACAUGAGGAUCACCCAUGUCGUAAACGAUGAGGAUAUAGGAACGAAAGAAAAAAACUAGAAGGUAUAACAA |  |  | 52.2 nM | 52 nM
ACCAGAACAUGAGGAUCACCCAUGUAUCUAUACCAAGCGACACAGGAUAUACAAAGCGAAAGCGGGUAGAAGGGUGAUCAUGCA |  |  | 63.5 nM | 182 nM
UUAAAUCAUGUAGGAUAUGCAUGGCGAAGCUACGCAGAAGGACAUGAGGAUCACCCAUGUUAUAGCGUCCGAUAAAGGAUGCAA | 85.1 nM | 225 nM |  | 
AAGUGGUUUAUAUAUAUAGAAAUCAGAAGGCGUGACAUGAGGAUCACCCAUGUGUUCAGUCAUGACGAGGAUAUGACUAAUUGU | 69.9 nM | 85.4 nM |  | 
GACUCGCGCACAGGAUAUCCACGGAGCGGACGCGGAGAAGGGUGACAUGAGGAUCACCCAUGUACGUGAGUCUAGAUCACUUCC |  |  | 76.8 nM | 22.5 nM
CCUAAGGACACAGGAUAUAGCGUGGUGGCUGGGCUCCAACGACAAGCGGCGCUAGAAGGGUGACCACAUGAGGAUCACCCAUGU |  |  | 754 nM | 218 nM
ACGCUUUGGGAGAAGGUACGUGAAGUAUUAUCCACAUGAGGAUCACCCAUGUAAGGAUAUCCCGGCGUGAAAUAGGCUACAGCA | 4.77 nM | 11.3 nM |  | 
UGUUUUGAAGUAGGAUAUCAACACACAUGAGGAUCACCCAUGUUAGAUGUGGAUGUUGUAUGUUAUGAGAAGGACUUCGAUUCG | 25.6 nM | 95.4 nM |  | 
